Source: ChEMBL document CHEMBL1134511, “Development of potent non-carbohydrate imidazole-based small molecule selectin inhibitors with antiinflammatory activity” (J Med Chem, 2001)

Legend:
[1] = target: T1, P-selectin (Homo sapiens, UniProt P16109); assay: Inhibitory activity against P-selectin using ELISA-based assay
T1 sequence (P16109 whole entry): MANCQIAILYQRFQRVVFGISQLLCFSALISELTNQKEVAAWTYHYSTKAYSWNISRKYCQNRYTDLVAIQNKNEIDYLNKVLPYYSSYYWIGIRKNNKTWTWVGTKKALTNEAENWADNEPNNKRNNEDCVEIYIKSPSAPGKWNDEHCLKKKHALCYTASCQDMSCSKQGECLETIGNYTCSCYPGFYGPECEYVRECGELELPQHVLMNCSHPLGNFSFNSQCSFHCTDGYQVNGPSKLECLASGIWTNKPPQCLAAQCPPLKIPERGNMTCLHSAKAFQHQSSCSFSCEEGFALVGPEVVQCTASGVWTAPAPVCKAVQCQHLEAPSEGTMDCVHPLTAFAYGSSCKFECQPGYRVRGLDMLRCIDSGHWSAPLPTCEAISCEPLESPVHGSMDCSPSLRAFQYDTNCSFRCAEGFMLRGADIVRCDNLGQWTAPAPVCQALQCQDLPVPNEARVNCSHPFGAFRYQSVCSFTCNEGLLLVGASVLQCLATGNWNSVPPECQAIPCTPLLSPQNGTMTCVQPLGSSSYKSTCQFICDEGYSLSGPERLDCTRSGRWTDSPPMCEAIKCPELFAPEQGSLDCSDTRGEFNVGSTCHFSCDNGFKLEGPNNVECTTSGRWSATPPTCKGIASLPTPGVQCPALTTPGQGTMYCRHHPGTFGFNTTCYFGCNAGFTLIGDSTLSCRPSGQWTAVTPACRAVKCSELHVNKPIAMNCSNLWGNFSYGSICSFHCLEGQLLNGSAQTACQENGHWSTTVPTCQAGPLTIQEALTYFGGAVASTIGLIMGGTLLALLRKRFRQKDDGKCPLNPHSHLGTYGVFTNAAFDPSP
Summary of the method: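 P-selectin–IgG chimera precomplexed with biotinylated goat F(ab')2 anti-human IgG and streptavidin–alkaline phosphatase, preincubated with compound 30 min RT in 50 mM imidazole pH 7.2, 1% BSA, 1 mM CaCl2. Mix added to sialyl Lewis^x pentaceramide-coated (40-100 pmol/well), BSA-blocked wells, 45 min 37 °C. p-Nitrophenyl phosphate read at 405 nm; chimera-free background subtracted; duplicate/triplicate; IC50 from % inhibition.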

[2] = target: T1, P-selectin; assay: Inhibitory activity against P-selectin using cell-selectin protein assay
[3] = target: T1, P-selectin; assay: Inhibitory activity against P-selectin using cell-cell assay; Not active; assay type: functional
Summary of the method: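 CHO cells stably transfected with human P-selectin, plated the day before, used as monolayers. Compounds added at 2× in cold RPMI, 20 min 4 °C; BCECF-AM-labelled HL60 cells (2 × 10⁶ cells/mL) then adhered 30 min at 4 °C. Unbound cells washed off, bound cells read by fluorescence; triplicates; IC50 by Probit analysis.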

[4] = target: T2, E-selectin (Homo sapiens, UniProt P16581); assay: Inhibitory activity against Selectin E using cell-cell assay; Not active; assay type: functional
T2 sequence (P16581 whole entry): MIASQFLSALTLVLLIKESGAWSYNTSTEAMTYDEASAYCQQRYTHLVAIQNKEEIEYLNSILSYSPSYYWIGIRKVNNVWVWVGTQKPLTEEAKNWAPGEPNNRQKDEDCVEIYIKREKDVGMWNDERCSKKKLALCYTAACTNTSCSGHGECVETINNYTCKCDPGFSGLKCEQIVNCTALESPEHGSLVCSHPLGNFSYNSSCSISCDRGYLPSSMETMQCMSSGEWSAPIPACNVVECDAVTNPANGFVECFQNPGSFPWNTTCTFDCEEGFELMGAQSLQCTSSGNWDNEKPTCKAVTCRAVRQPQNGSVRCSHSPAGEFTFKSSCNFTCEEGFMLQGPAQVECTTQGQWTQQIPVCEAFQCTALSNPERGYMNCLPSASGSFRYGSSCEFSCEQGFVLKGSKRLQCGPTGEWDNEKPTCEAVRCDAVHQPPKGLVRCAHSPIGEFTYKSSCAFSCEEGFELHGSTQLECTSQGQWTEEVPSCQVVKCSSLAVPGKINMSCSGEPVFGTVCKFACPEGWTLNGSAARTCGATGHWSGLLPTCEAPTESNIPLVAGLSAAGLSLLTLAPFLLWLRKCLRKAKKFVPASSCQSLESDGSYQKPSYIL
Summary of the method: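 HUVEC monolayers (≤4-5 passages, gelatin-coated wells) activated on assay day with 10 ng/mL IL-1β as native E-selectin source. Compounds at 2× in cold RPMI preincubated 20 min 4 °C in triplicate; BCECF-AM-labelled HL60 cells (2 × 10⁶ cells/mL) added, 30 min 4 °C. Unbound cells washed off, bound cells read by fluorescence; IC50 by Probit analysis.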

IC50 [1]	IC50 [2]	IC50 [3]	IC50 [4]	Structure (SMILES)
0.13 µM	2.7 µM			CCCCCCCCCCCCCCCCNC(=O)/C=C/c1ccc(-c2[nH]c(-c3ccc(-c4cc(C(=O)O)on4)cc3)nc2-c2ccc(/C=C/C(=O)O)cc2)cc1
> 1 µM				CC(=O)N[C@H]1[C@H]([C@H](O)[C@H](O)CO)O[C@@](O[C@H]2[C@@H](O)[C@@H](CO)O[C@@H](O[C@@H]([C@H](O[C@@H]3O[C@@H](C)[C@@H](O)[C@@H](O)[C@@H]3O)[C@H](C=O)NC(C)=O)[C@H](O)CO)[C@@H]2O)(C(=O)O)C[C@@H]1O [SIALYL LEWIS X]
16 µM	44 µM			CCCCCCCc1ccc(NC(=O)/C=C/c2ccc(-c3[nH]cnc3-c3ccc(/C=C/C(=O)O)cc3)cc2)cc1
	21 µM	Not Active	Not Active	CCCCCCN(CCCCCC)C(=O)/C=C/c1ccc(-c2[nH]cnc2-c2ccc(/C=C/C(=O)O)cc2)cc1
0.29 µM	9 µM			CCCCCCCCCCCCCCCCNC(=O)/C=C/c1ccc(-c2[nH]c(-c3ccc(C4=NOC(C(=O)O)C4)cc3)nc2-c2ccc(/C=C/C(=O)O)cc2)cc1 (stereo not given)
3 µM	290 µM		Not Active	CCCCCCCCCCCCNC(=O)/C=C/c1ccc(-c2[nH]c(-c3ccc(-c4cc(C(=O)O)on4)cc3)nc2-c2ccc(/C=C/C(=O)O)cc2)cc1
100 µM	21 µM			O=C(O)/C=C/c1ccc(-c2nc(-c3ccc(/C=C/C(=O)NCCCc4ccccc4)cc3)c(-c3ccc(C4=NOC(C(=O)O)C4)cc3)[nH]2)cc1 (stereo not given)
34 µM	50 µM	Not Active		O=C(/C=C/c1ccc(-c2nc(-c3ccc(N4CCCC4)cc3)[nH]c2-c2ccc(C3=NOC(C(=O)O)C3)cc2)cc1)NCCCc1ccccc1 (stereo not given)
17 µM	40 µM			CCCCCCCCCCCCCCCCNC(=O)/C=C/c1ccc(-c2[nH]cnc2-c2ccc(/C=C/C(=O)O)cc2)cc1
